Source: ChEMBL document CHEMBL1135613, “Soluble tetraarylporphyrin-platinum conjugates as cytotoxic and phototoxic antitumor agents” (J Med Chem, 2002)

How the values were obtained:
Assay type in all cases: cell-based
Details in all cases: human
TCC-SUP [1] = test: Cytotoxicity of compound in light was determined at 1 uM in TCC-SUP transitional bladder cancer cells; Marked light-induced toxicity
TCC-SUP [2] = test: Cytotoxicity of compound in dark was determined at 1 uM in TCC-SUP transitional bladder cancer cells; No statistically significant cytotoxicity
TCC-SUP [3] = test: Cytotoxicity of compound was determined from treated to that of control TCC-SUP cells
How it was run: (§1)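 Kinetic (multiple-point) chemosensitivity assay: TCC-SUP cells (passage 56) seeded in microplates, drug added after 48 h at 1, 5 and 10 µM from 10 mM stocks, 0.1% (v/v) final solvent. Medium left unchanged; growth followed by absorbance at 578 nm up to 144 h. T/C corr. = (T−C0)/(C−C0)×100; cytocidal effect = (C0−T)/C0×100 when T<C0.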

TCC-SUP [4] = test: Cytotoxicity of compound in dark was determined at 10 uM in TCC-SUP transitional bladder cancer cells; No statistically significant cytotoxicity
TCC-SUP [5] = test: Cytotoxicity of compound in dark was determined at 5 uM in TCC-SUP transitional bladder cancer cells; No statistically significant cytotoxicity
TCC-SUP [6] = test: Photoxicity of compound in light was determined at 1 uM in TCC-SUP transitional bladder cancer cells; Marked light-induced toxicity
TCC-SUP [7] = test: Cytotoxicity of compound was determined from treated to that of control on the proliferation of TCC-SUP cells at 5 uM; how it was run: as §1
TCC-SUP [8] = test: Cytocidal of compound was determined from 10 uM in TCC-SUP cells incubated for 144 hr; how it was run: as §1
TCC-SUP [9] = test: Cytotoxicity of compound was determined from treated to that of control on the proliferation of TCC-SUP cells at 1 uM; how it was run: as §1

For `COCCOCCOc1ccc(-c2c3nc(c(-c4ccc(OCCOCCOC)cc4)c4ccc([nH]4)c(-c4ccc(OC(C(=O)O)C(=O)O)cc4)c4nc(c(-c5ccc(OCCOCCOC)cc5)c5ccc2[nH]5)C=C4)C=C3)cc1`, the Cytotoxicity (TCC-SUP [1]) was “Marked light-induced toxicity”, the Cytotoxicity (TCC-SUP [2]) was “No effect” and the T/C corr (TCC-SUP [3]) was 37%.

`COCCOCCOCCOCCOCCOCCOCCOCCOCCOCCOCCOCCOCCOCCOCCOCCOCCOc1ccc(-c2c3nc(c(-c4ccc(OCCOCCOCCOCCOCCOCCOCCOCCOCCOCCOCCOCCOCCOCCOCCOCCOCCOC)cc4)c4ccc([nH]4)c(-c4ccc(OC(C(=O)O)C(=O)O)cc4)c4nc(c(-c5ccc(OCCOCCOCCOCCOCCOCCOCCOCCOCCOCCOCCOCCOCCOCCOCCOCCOCCOC)cc5)c5ccc2[nH]5)C=C4)C=C3)cc1` was tested, and the Cytotoxicity (TCC-SUP [4]) was “No effect”.

With `COCCOCCOCCOc1ccc(-c2c3nc(c(-c4ccc(OCCOCCOCCOC)cc4)c4ccc([nH]4)c(-c4ccc(OC(C(=O)O)C(=O)O)cc4)c4nc(c(-c5ccc(OCCOCCOCCOC)cc5)c5ccc2[nH]5)C=C4)C=C3)cc1` the Cytotoxicity (TCC-SUP [5]) was “No effect”, the T/C corr (TCC-SUP [3]) was 37% and the Cytotoxicity (TCC-SUP [6]) was “Marked light-induced toxicity”.

“Diammine[2-(4-{10,15,20-tris[4-(1,4,7,10-tetraoxaundecyl)phenyl]porphyrin-5-yl}phenoxy)malonato]platinum-(II)” was tested, and the T/C corr (TCC-SUP [7]) was 2.8%, the Cytocidal effect (TCC-SUP [8]) was 17.1% and the T/C corr (TCC-SUP [9]) was 26.2%.
